Results: ChEMBL document CHEMBL1125740, “Heterocyclic quinones. 17. A new in vivo active antineoplastic drug: 6,7-bis(1-aziridinyl)-4-[[3-(N,N-dimethylamino)propyl]amino]-5,8- quinazolinedione” (J Med Chem, 1991)
“And” between values parts separate entries of the source, which are not always exact repeats. Equal entries are not always repeated.

Key:
P388 [1] = assay: Compound was evaluated in vivo for antitumor activity after intraperitoneal administration against P388/L-PAM(14) for change in body weight at an optimal dose of 0.25 mg/kg/injection at 1,4,7,11 day schedule.; type: functional, Mus musculus
[2] = Compound was evaluated in vivo for antitumor activity against mammary adenocarcinoma 16/C after injecting the compound intravenously for median; type: functional, Mus musculus
P388 [3] = assay: Compound was evaluated in vivo for antitumor activity after intraperitoneal administration against P388 (1313) for median day of death at an optimal dose of 0.4 mg/kg/injection; type: functional, Mus musculus
P388 [4] = assay: Compound was evaluated in vivo for antitumor activity after intraperitoneal administration against P388/L-PAM(14) for % increase in life span at an optimal dose of 0.4 mg/kg/injection at 1,2,3,4 day schedule.; type: functional; conditions: Mus musculus, P388, ip
P388 [5] = assay: Compound was evaluated in vivo for antitumor activity after intraperitoneal administration against P388/L-PAM(14) for tumor free survivors at an optimal dose of 0.5 mg/kg/injection at one day schedule on day 60; type: functional, Mus musculus
P388 [6] = assay: Compound was evaluated in vivo for antitumor activity after intraperitoneal administration against P388 (1303) for change in body weight at an optimal dose of 0.75 mg/kg/injection; type: functional, Mus musculus
B16 = assay: Compound was evaluated in vivo for antitumor activity against B16 melanoma after injecting the compound intravenously for total dose.; type: functional, Mus musculus
How it was run: (§1)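 30-60 mg tumor fragments implanted sc by trocar on day 0 into C57Bl/6-derived hosts (B16) or C3H/He-derived hosts (16/C). Drug given iv on days 6, 9 and 13 (B16) or 6, 9 and 12 (16/C), 10 mice per group. Tumors measured by caliper. T/C % taken from median tumor burden of treated vs control groups on day 15 (B16) or day 14 (16/C). Body weight change per mouse recorded at nadir.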

L1210 [7] = assay: Compound was evaluated in vivo for antitumor activity after intraperitoneal administration against L1210(935) for tumor free survivors at an optimal dose of 0.25 mg/kg/injection at 1,4,7,11 day schedule.; type: functional, Mus musculus
How it was run: (§2)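 L1210 leukemia, maintained in DBA/2 mice, was given ip as 10⁵ cells on day 0 to F1 hybrid or strain-of-origin mice over 18 g, in groups of 8. Dosing was ip from day 1, and mortality was checked daily. Median day of death counts dying mice only. %ILS = 100×(treated − control median day of death)/control median. Tumor-free survivors were counted on day 60. Weight change is g/mouse at nadir.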

L1210 [8] = assay: Compound was evaluated in vivo for antitumor activity after intraperitoneal administration against L1210(935) for median day of death at an optimal dose of 0.125 mg/kg/injection at 1,4,7,11day schedule.; type: functional, Mus musculus; how it was run: as §2
[9] = Compound was evaluated in vivo for antitumor activity against mammary adenocarcinoma 16/C after injecting the compound intravenously for percent T/C; type: functional, Mus musculus; how it was run: as §1
L1210 [10] = assay: Compound was evaluated in vivo for antitumor activity after intraperitoneal administration against L1210(935) for total dose at an optimal dose of 0.125 mg/kg/injection at 1,4,7,11day schedule.; type: functional, Mus musculus; how it was run: as §2
L1210 [11] = assay: Compound was evaluated in vivo for antitumor activity after intraperitoneal administration against L1210(935) for mortality range at an optimal dose of 1 mg/kg/injection at 1 day schedule.; type: functional, Mus musculus; how it was run: as §2
P388 [12] = assay: Compound was evaluated in vivo for antitumor activity after intraperitoneal administration against P388/L-PAM(12) for mortality range at an optimal dose of 0.75 mg/kg/injection; type: functional, Mus musculus
[13] = Compound was evaluated in vivo for antitumor activity against mammary adenocarcinoma 16/C after injecting the compound intravenously for median tumor burden; type: functional, Mus musculus; how it was run: as §1
P388 [14] = assay: Compound was evaluated in vivo for antitumor activity after intraperitoneal administration against P388 (1313) for total dose at an optimal dose of 0.2 mg/kg/injection; type: functional, Mus musculus
[15] = Compound was evaluated in vivo for antitumor activity against Lewis Lung cercinoma after injecting the compound intravenously for percent T/C (value in parentheses indicates the day of evaluation); type: functional, Mus musculus
L1210 [16] = assay: Compound was evaluated in vivo for antitumor activity after intraperitoneal administration against L1210(935)for change in body weight at an optimal dose of 0.125 mg/kg/injection at 1,4,7,11day schedule.; type: functional, Mus musculus; how it was run: as §2
L1210 [17] = assay: Compound was evaluated in vivo for antitumor activity after intraperitoneal administration against L1210(935) for total dose at an optimal dose of 0.4 mg/kg/injection at 1-4 day schedule.; type: functional, Mus musculus; how it was run: as §2
P388 [18] = assay: Compound was evaluated in vivo for antitumor activity after intraperitoneal administration against P388/L-PAM(14) for mortality range at an optimal dose of 0.25 mg/kg/injection at 1,4,7,11 day schedule.; type: functional, Mus musculus
[19] = Compound was evaluated in vivo for antitumor activity against Glasgow osteogenic sarcoma after injecting the compound intravenously for total dose.; type: functional, Mus musculus
How it was run: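 Glasgow osteogenic sarcoma in C57Bl/6-derived hosts: 30-60 mg fragments implanted sc by trocar on day 0. Drug given iv on days 3, 6 and 9, 7 mice per group. Tumors measured by caliper. Median tumor burden recorded on day 10. Body weight change per mouse recorded at nadir. Toxicity-related deaths counted.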

P388 [20] = assay: Compound was evaluated in vivo for antitumor activity after intraperitoneal administration against P388/L-PAM(14) for tumor free survivors at an optimal dose of 0.4 mg/kg/injection at 1,2,3,4 day schedule.; type: functional, Mus musculus
[21] = Compound was evaluated in vivo for antitumor activity against Lewis Lung cercinoma after injecting the compound intravenously for toxicity related death.; type: functional, Mus musculus
How it was run: (§3)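 Lewis lung carcinoma: 10^6 cells implanted im into C57Bl/6-derived hosts. Drug given iv on days 5, 9 and 13, 10 mice per group. Median tumor burden and weight nadir recorded. Survivors were killed on day 19, and their lungs were fixed in Fekete solution so that macroscopic metastases could be counted.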

L1210 [22] = assay: Compound was evaluated in vivo for antitumor activity after intraperitoneal administration against L1210(935)for % increase in life span at an optimal dose of 0.5 mg/kg/injection at 1,4,7,11day schedule.; type: functional; conditions: Mus musculus, L1210, ip; how it was run: as §2
[23] = Compound was evaluated in vivo for antitumor activity against Lewis Lung cercinoma after injecting the compound intravenously for change in body weight.; type: functional, Mus musculus; how it was run: as §3
[24] = Compound was evaluated in vivo for antitumor activity against Lewis Lung cercinoma after injecting the compound intravenously for optimal dose; type: functional, Mus musculus; how it was run: as §3
L1210 [25] = assay: Compound was evaluated in vivo for antitumor activity after intraperitoneal administration against L1210(935)for % increase in life span at an optimal dose of 0.2 mg/kg/injection at 1-4 day schedule.; type: functional; conditions: Mus musculus, L1210, ip; how it was run: as §2
P388 [26] = assay: Compound was evaluated in vivo for antitumor activity after intraperitoneal administration against P388/L-PAM(14) for change in body weight at an optimal dose of 0.5 mg/kg/injection at one day schedule.; type: functional, Mus musculus

Structure (SMILES): CN(C)CCCNc1ncnc2c1C(=O)C(N1CC1)=C(N1CC1)C2=O
- Change in body weight (P388 [1]): 0.9 g mouse-1
- Tumor burden [2]: 895 mg
- Median day of death (P388 [3]): 23
- ILS at 0.4 mg/kg (P388 [4]): 43%
- Survivors (P388 [5]): 0
- Change in body weight (P388 [6]): 3.2 g mouse-1
- Total dose (B16): 0.6 mg/kg
- Survivors (L1210 [7]): 0
- Median day of death (L1210 [8]): 13
- T/C [9]: 48% and 68%
- Total dose (L1210 [10]): 0.5 mg/kg
- Mortality (L1210 [11]): 16 days
- Mortality (P388 [12]): 19
- Tumor burden [13]: 1265 mg
- Optimal dose (P388 [14]): 0.8 mg/kg
- T/C [15]: 81%
- Change in body weight (L1210 [16]): 2.7 g mouse-1
- Total dose (L1210 [17]): 1.6 mg/kg
- Mortality (P388 [18]): 20 days
- Total dose [19]: 1.08 mg/kg
- Survivors (P388 [20]): 0
- Toxicity [21]: 0
- ILS at 0.5 mg/kg (L1210 [22]): 27%
- Change in body weight [23]: 0.6 g mouse-1 and 1.1 g mouse-1
- Optimal dose [24]: 0.4 mg/kg and 0.2 mg/kg
- ILS at 0.2 mg/kg (L1210 [25]): 27%
- Change in body weight (P388 [26]): 1.3
